From ChEMBL document CHEMBL1156567, “Sulindac derivatives that activate the peroxisome proliferator-activated receptor gamma but lack cyclooxygenase inhibition” (J Med Chem, 2008)
Active and inactive are the calls of the source. No cut-off for these calls is given here.

Key:
[1] = biological target: T1, Peroxisome proliferator-activated receptor gamma (Homo sapiens, UniProt P37231); assay: (§1) Agonist activity at PPARgamma expressed in human HCA7 cells assessed as induction of peroxisome proliferator response element after 12 hrs by luciferase reporter assay; type: functional, cell-based
T1 sequence (P37231 whole entry): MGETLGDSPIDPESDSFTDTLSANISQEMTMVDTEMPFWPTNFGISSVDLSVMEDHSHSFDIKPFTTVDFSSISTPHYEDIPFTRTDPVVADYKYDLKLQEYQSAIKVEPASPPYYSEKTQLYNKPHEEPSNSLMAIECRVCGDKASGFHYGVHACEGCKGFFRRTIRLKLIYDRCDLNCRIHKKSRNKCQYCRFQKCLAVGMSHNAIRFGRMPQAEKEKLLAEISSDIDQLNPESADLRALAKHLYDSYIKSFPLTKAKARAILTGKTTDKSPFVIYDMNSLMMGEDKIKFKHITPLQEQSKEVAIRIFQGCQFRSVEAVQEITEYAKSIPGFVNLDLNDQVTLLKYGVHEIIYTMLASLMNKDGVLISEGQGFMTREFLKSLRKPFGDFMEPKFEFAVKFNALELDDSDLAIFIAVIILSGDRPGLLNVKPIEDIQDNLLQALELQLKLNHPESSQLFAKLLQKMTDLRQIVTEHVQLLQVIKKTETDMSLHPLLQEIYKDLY

[2] = biological target: Prostaglandin G/H synthase 1 (Homo sapiens) (UniProt P23219); assay: Inhibition of cyclooxygenase 1 upto 4 uM
[3] = biological target: T2, Peroxisome proliferator-activated receptor gamma (Homo sapiens) (UniProt P37231); assay: as §1; type: functional, cell-based
T2 sequence (whole entry): T1 sequence (P37231 whole entry)

[4] = biological target: T2, Peroxisome proliferator-activated receptor gamma (Homo sapiens); assay: Displacement of [3H]troglitazone from human PPARgamma ligand binding domain expressed in Escherichia coli by scintillation proximity assay
Summary of the method: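 His-tagged human PPARγ-LBD from E. coli, biotinylated and bound to streptavidin SPA beads. Competition against 50 nM 3H-troglitazone with rising unlabeled compound. Buffer 50 mM HEPES pH 7, 50 mM KCl, 5 mM CHAPS, BSA, no dithiothreitol.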

[5] = biological target: T2, Peroxisome proliferator-activated receptor gamma (Homo sapiens); assay: Stimulation of PPARgamma binding to P32-labeled peroxisome proliferator response element in human HCA7 cells nuclear extracts after 30 mins by electrophoretic mobility shift assay; type: cell-based
Summary of the method: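 HCA7 cells treated with vehicle or 0.1–1 μM for 30 min, then nuclear extracts prepared. 5 μg nuclear protein preincubated 10 min at 25 °C in HEPES pH 7.9, glycerol, BSA, poly(dI·dC). 32P-labeled PPRE oligonucleotide added for 20 min at 25 °C. Specificity checked by 100-fold unlabeled or mutant competitor and PPARγ antibody supershift. Run on 4% native PAGE, read by autoradiography.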

[6] = biological target: T2, Peroxisome proliferator-activated receptor gamma (Homo sapiens); assay: Agonist activity at PPARgamma in human HCA7 cells assessed as induction of L-FABP expression after 24 hrs by Western blotting; type: functional, cell-based
Summary of the method: (§2)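 HCA7 cells (DMEM, 10% FBS) treated 0–1 μM for 24 h. Lysates made in Tween 20/protease-inhibitor buffer, sonicated and cleared at 10000g. Protein measured by BCA, 100 μg/lane run on 12.5% SDS-PAGE. Blotted to nitrocellulose, probed for L-FABP, aP2 and β-actin, HRP secondary with ECL detection.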

[7] = biological target: T2, Peroxisome proliferator-activated receptor gamma (Homo sapiens); assay: Agonist activity at PPARgamma in human HCA7 cells assessed as induction of aP2 expression after 24 hrs by Western blotting; type: functional, cell-based; summary of the method: as §2
[8] = biological target: T2, Peroxisome proliferator-activated receptor gamma (Homo sapiens); assay: Agonist activity at PPARgamma in human HCA7 cells assessed as induction of L-FABP expression after 24 hrs by Western blotting in presence of GW-9662; type: functional, cell-based
Summary of the method: (§3)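 HCA7 cells given vehicle, the agonist, the antagonist alone, or both together for 24 h. Lysate protein 100 μg/lane on 12.5% SDS-PAGE, transferred to nitrocellulose. Immunoblot probed for L-FABP, aP2 and β-actin with ECL detection.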

[9] = biological target: T2, Peroxisome proliferator-activated receptor gamma (Homo sapiens); assay: Agonist activity at PPARgamma in human HCA7 cells assessed as induction of aP2 expression after 24 hrs by Western blotting in presence of GW-9662; type: functional, cell-based; summary of the method: as §3
3T3-L1 = assay: Induction of triglyceride accumulation in mouse 3T3L1 cells at 1 uM after 48 hrs; type: functional, cell-based
Summary of the method: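 Mouse 3T3-L1 cells in DMEM with 10% calf serum, grown to 60% confluence. Differentiation started with 0.1% IBMX plus 1.0% dexamethasone for 48 h. Then 2 days in growth medium with 10 μg/mL human insulin plus compound, then fresh growth medium for 48 h. Lipid droplets stained with Oil Red O and imaged at 200×.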

[10] = biological target: T2, Peroxisome proliferator-activated receptor gamma (Homo sapiens); assay: Agonist activity at PPARgamma in human HCA7 cells expressing shRNA assessed as induction of peroxisome proliferator response element at 1 uM after 12 hrs by luciferase reporter assay; type: functional, cell-based
Summary of the method: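 HCA7 lines stably carrying control or PPARγ/α/δ shRNA (nucleofection, puromycin selection). Cells at 40% confluence co-transfected with 1.8 μg PPRE-luciferase and 0.2 μg pSVβgal using Lipofectamine 2000. After 6 h, growth medium for 16 h, then 12 h compound in serum-free medium. Luciferase normalized to β-galactosidase; means, SD, n = 6; Student's t test.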

[11] = biological target: T3, Peroxisome proliferator-activated receptor delta (Homo sapiens) (UniProt Q03181); assay: Agonist activity at PPARdelta in human HCA7 cells assessed as induction of peroxisome proliferator response element at 1 uM after 12 hrs by luciferase reporter assay; type: functional, cell-based
T3 sequence (whole entry): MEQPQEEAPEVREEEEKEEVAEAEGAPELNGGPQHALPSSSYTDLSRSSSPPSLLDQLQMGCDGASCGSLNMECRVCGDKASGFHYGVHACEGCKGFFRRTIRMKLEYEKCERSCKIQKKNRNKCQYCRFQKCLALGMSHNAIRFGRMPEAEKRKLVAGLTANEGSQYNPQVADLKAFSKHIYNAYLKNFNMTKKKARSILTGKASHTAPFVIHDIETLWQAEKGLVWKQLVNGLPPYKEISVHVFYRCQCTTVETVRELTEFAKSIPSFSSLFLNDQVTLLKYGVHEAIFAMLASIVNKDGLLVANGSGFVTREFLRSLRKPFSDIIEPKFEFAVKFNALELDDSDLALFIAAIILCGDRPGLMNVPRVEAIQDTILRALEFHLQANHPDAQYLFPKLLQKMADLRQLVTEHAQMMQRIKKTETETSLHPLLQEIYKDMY
Summary of the method: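 HCA7 human colon cancer cells (which express PPARα, δ and γ) grown in DMEM with 10% FBS to 40% confluence. Transfected with 1.8 μg PPRE-luciferase plus 0.2 μg pSVβgal using Lipofectamine 2000. After 6 h, growth medium for 16 h, then compound in serum-free medium for 12 h. Luciferase normalized to β-galactosidase; n = 6.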

[12] = biological target: T3, Peroxisome proliferator-activated receptor delta (Homo sapiens); assay: Agonist activity at PPARdelta in human HCA7 cells expressing shRNA assessed as induction of peroxisome proliferator response element at 1 uM after 12 hrs by luciferase reporter assay; type: functional, cell-based
Summary of the method: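 Stable HCA7 lines made by nucleofection with control shRNA or shRNAs to PPARγ, α or δ, then puromycin-selected; silencing checked by immunoblot. Cells transfected with 1.8 μg PPRE-luciferase plus 0.2 μg pSVβgal (Lipofectamine 2000). Medium change after 6 h, growth medium for 16 h, then 1 μM compound serum-free for 12 h. Luciferase normalized to β-galactosidase; n = 6.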

Chain of Prostaglandin G/H synthase 1 (Homo sapiens) (P23219 whole entry): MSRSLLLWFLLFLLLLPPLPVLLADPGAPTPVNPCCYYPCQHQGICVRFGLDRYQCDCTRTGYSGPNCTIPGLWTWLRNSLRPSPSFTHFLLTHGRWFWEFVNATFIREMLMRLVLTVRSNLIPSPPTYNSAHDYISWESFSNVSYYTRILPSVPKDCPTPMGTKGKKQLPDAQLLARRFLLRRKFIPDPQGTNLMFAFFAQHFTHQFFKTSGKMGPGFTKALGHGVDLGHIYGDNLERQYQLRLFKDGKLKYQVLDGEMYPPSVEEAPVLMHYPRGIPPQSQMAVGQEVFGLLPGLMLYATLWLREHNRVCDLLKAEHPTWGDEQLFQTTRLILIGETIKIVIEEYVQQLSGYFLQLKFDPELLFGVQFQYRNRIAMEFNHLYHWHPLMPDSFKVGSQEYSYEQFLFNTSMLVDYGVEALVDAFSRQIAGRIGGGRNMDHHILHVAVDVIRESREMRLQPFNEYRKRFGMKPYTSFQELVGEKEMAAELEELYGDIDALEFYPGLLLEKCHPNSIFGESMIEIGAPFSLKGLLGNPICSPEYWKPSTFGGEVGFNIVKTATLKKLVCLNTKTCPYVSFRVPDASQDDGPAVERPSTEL

Structure (SMILES) | EC50 [1] | Activity [2] | other results
CS(=O)(=O)c1ccc(/C=C2\C=C(CC(=O)O)c3cc(F)ccc32)cc1 | > 10000 nM | inactive | 
O=C(O)CC1=C/C(=C\c2ccc(Br)cc2)c2ccc(F)cc21 | 1100 nM | inactive | 
O=C(O)CC1=CCc2ccc(F)cc21 | > 10000 nM | inactive | 
COc1ccc(/C=C2\C=C(CC(=O)O)c3cc(F)ccc32)cc1 | 1300 nM | inactive | 
CC(C)(C)Oc1ccc(/C=C2\C=C(CC(=O)O)c3cc(F)ccc32)cc1 | 1900 nM | inactive | 
CSc1ccc(/C=C2/C(C)=C(CC(=O)O)c3cc(F)ccc32)cc1 |  | inactive | 
CSc1ccc(-c2ccc(/C=C3\C=C(CC(=O)O)c4cc(F)ccc43)cc2)cc1 | 1500 nM | inactive | 
O=C(O)CC1=C/C(=C\c2ccc(C(=O)O)cc2)c2ccc(F)cc21 | > 10000 nM | inactive | 
O=C(O)CC1=C/C(=C\c2ccc3ccccc3c2)c2ccc(F)cc21 | 1200 nM | inactive | 
O=C(O)CC1=C/C(=C\c2ccc3nccnc3c2)c2ccc(F)cc21 | > 10000 nM | inactive | 
O=C(O)CC1=C/C(=C\c2ccc(-c3ccccc3)cc2)c2ccc(F)cc21 | 100 nM | inactive | 
[N-]=[N+]=NCc1ccc(/C=C2\C=C(CC(=O)O)c3cc(F)ccc32)cc1 | 900 nM | inactive | 
O=C(O)CC1=C/C(=C\c2ccccc2)c2ccc(F)cc21 | 1700 nM | inactive | 
O=C(O)CC1=C/C(=C\c2ccc(F)c3ccccc23)c2ccc(F)cc21 | 100 nM | inactive | 
O=C(O)CC1=C/C(=C\c2cccc3ccccc23)c2ccc(F)cc21 | 100 nM | inactive | Activity [3]: Dose-dependent effect; Activity [4]: Active; Activity [5]: Active; Activity [6]: Active; Activity [7]: Active; Activity [8]: inactive; Activity [9]: inactive; Activity (3T3-L1): Active; Activity [10]: inactive; Activity [11]: Active; Activity [12]: inactive
CSc1ccc(/C=C2\C=C(CC(=O)O)c3cc(F)ccc32)cc1 | 700 nM | inactive | 
O=C(O)CC1=C/C(=C\c2ccc(-c3ccc(F)cc3F)cc2)c2ccc(F)cc21 | 100 nM | inactive | 
C[S+]([O-])c1ccc(/C=C2\C=C(CC(=O)O)c3cc(F)ccc32)cc1 (stereo unspecified) | > 10000 nM | inactive | 
O=C(O)CC1=C/C(=C\c2cccc3cccnc23)c2ccc(F)cc21 | 1500 nM | inactive | 
O=C(O)CC1=C/C(=C\c2ccc(SC(F)(F)F)cc2)c2ccc(F)cc21 | 200 nM | inactive | 
Cc1ccc(/C=C2\C=C(CC(=O)O)c3cc(F)ccc32)cc1 | 2400 nM | inactive | 
O=C(O)CC1=C/C(=C\c2ccc(C(F)(F)F)cc2)c2ccc(F)cc21 | 2500 nM | inactive | 
C#Cc1ccc(/C=C2\C=C(CC(=O)O)c3cc(F)ccc32)cc1 | 1100 nM | inactive | 
